≈ marks a conversion by molar mass, not a printed value.
Experiments:
[1] = Cytotoxicity against HEK293T cells at 50 ug/ml after 72 hrs by MTT assay; format: cell-based, HEK-293T; details: human, read-out: INH
HEK-293T = experiment: Cytotoxicity against HEK293T cells after 72 hrs by MTT assay; format: cell-based; details: Homo sapiens
Outline: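 Human embryonic kidney 293T cells were exposed to compound for 72 h. Viability was read by cellular conversion of MTT to formazan, and percentage growth of cells was reported.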

[2] = Selectivity index, ratio of IC50 for HEK293T cells to MIC for Mycobacterium tuberculosis H37Rv ATCC 27294; format: toxicity, cell-based, HEK-293T; details: human, read-out: Selectivity Index
Outline: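 SI was taken as the approximated IC50 in HEK293T cells (72 h MTT) relative to MIC against H37Rv (agar dilution, 28 days). SI above 10 was counted as nontoxic.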

[3] = system: Mycobacterium tuberculosis; experiment: Antimycobacterial activity against Mycobacterium tuberculosis H37Rv ATCC 27294 assessed as parasite growth inhibition after 28 days by agar dilution method; format: functional; details: H37Rv ATCC 27294, 672 h
Outline: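 Inoculum from fresh Middlebrook 7H11 agar slants with OADC supplement, adjusted to 1 mg/mL wet weight in 0.05% Tween 80 saline and diluted to about 10^7 cfu/mL. Suspension was spotted onto 7H11 agar tubes containing 10-fold serial drug dilutions and incubated at 37 °C. Read at 28 days. MIC was the lowest concentration completely inhibiting growth, run in triplicate at pH 7.40.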

| SMILES | cytotoxicity at 72 h, 50 ug/ml [1] [%] | IC50 (HEK-293T) [µg/mL] | selectivity ratio [2] | MIC [3] [µg/mL] |
| --- | --- | --- | --- | --- |
| CCOC(=O)Cn1cc(-c2ccc3oc4ccccc4c3c2)nn1 | 38.8 | > 50 | > 25 | 1.56 (≈ 4.85 µM) |
| OCCCCn1cc(-c2ccc3oc4ccccc4c3c2)nn1 | 21.9 | > 50 | 1 | 50 (≈ 163 µM) |
| c1ccc(Cn2cc(-c3ccc4oc5ccccc5c4c3)nn2)cc1 | 36.1 | > 50 | 1 | 50 (≈ 154 µM) |
| COc1cccc(Cn2cc(-c3ccc4oc5ccccc5c4c3)nn2)c1 | 62.1 | < 50 | 25 | 0.78 (≈ 2.19 µM) |
| COc1ccc(Cn2cc(-c3ccc4oc5ccccc5c4c3)nn2)cc1 | 52.7 | 50 (≈ 141 µM) | 16 | 3.12 (≈ 8.78 µM) |
| Brc1ccc(Cn2cc(-c3ccc4oc5ccccc5c4c3)nn2)cc1 | 27.8 | > 50 | > 25 | 0.78 (≈ 1.93 µM) |
| Brc1cccc(Cn2cc(-c3ccc4oc5ccccc5c4c3)nn2)c1 | 12 | > 50 | > 10 | 6.25 (≈ 15.5 µM) |
| O=[N+]([O-])c1ccc(Cn2cc(-c3ccc4oc5ccccc5c4c3)nn2)cc1 | 46.3 | 50 (≈ 135 µM) | 1 | 50 (≈ 135 µM) |
| COC(=O)c1ccc(Cn2cc(-c3ccc4oc5ccccc5c4c3)nn2)cc1 | 58.1 | < 50 | 1 | 25 (≈ 65.2 µM) |
| Cc1ccc(C(C)n2cc(-c3ccc4oc5ccccc5c4c3)nn2)cc1 (centres undefined) | 43.1 | 50 (≈ 141 µM) | 16 | 3.12 (≈ 8.83 µM) |
| COc1ccc(C(C)n2cc(-c3ccc4oc5ccccc5c4c3)nn2)cc1 (centres undefined) | 18.9 | > 50 | > 16 | 3.12 (≈ 8.45 µM) |
| CC(c1ccc([N+](=O)[O-])cc1)n1cc(-c2ccc3oc4ccccc4c3c2)nn1 (centres undefined) | 38.9 | > 50 | 2 | 25 (≈ 65 µM) |
| CC(c1ccc2oc3ccccc3c2c1)n1cc(-c2ccc3oc4ccccc4c3c2)nn1 (centres undefined) | 52.6 | 50 (≈ 116 µM) | 1 | 50 (≈ 116 µM) |
| CC(c1ccc2sc3ccccc3c2c1)n1cc(-c2ccc3oc4ccccc4c3c2)nn1 (centres undefined) | 61.1 | < 50 | 1 | 25 (≈ 56.1 µM) |
| CC[C@@H](CO)NCCN[C@@H](CC)CO [ETHAMBUTOL] |  |  |  | 3.13 (≈ 15.3 µM) |
| NNC(=O)c1ccncc1 [ISONIAZID] |  |  |  | 0.1 (≈ 0.729 µM) |
| CO[C@H]1/C=C/O[C@@]2(C)Oc3c(C)c(O)c4c(O)c(c(/C=N/N5CCN(C)CC5)c(O)c4c3C2=O)NC(=O)/C(C)=C\C=C\[C@H](C)[C@H](O)[C@@H](C)[C@@H](O)[C@@H](C)[C@H](OC(C)=O)[C@@H]1C [RIFAMPIN] |  |  |  | 0.2 (≈ 0.243 µM) |
